Assay results from ChEMBL document CHEMBL4765248, “Design, synthesis, biological evaluation and molecular docking study of novel thieno[3,2-d]pyrimidine derivatives as potent FAK inhibitors” (Eur J Med Chem, 2020).

Assays:
[1] = system: MDA-MB-231; assay: Induction of apoptosis in human MDA-MB-231 cells assessed as late apoptotic cells at 0.4 uM incubated for 48 hrs by Annexin V-FITC/PI staining based flow cytometric analysis (reference value: 1.49%); assay type: functional
[2] = Half life in rat liver microsomes at 1 uM measured up to 60 mins in presence of NADPH by LC-MS/MS analysis; assay type: ADME, Microsome
Method in brief: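 Rat liver microsomes (0.5 mg/mL) were incubated with 1 μM test compound at 37 °C in potassium phosphate buffer (pH 7.4, 100 mM, 10 mM MgCl2). The reaction was started with prewarmed NADPH cofactor (1 mmol). It was sampled at 0, 5, 10, 20, 30 and 60 min and quenched with cold acetonitrile. Protein was removed by centrifugation and the supernatant analysed by LC-MS/MS.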

[3] = system: MDA-MB-231; assay: Antiproliferative activity against human MDA-MB-231 cells assessed as cell viability at 2.5 uM measured after 24 hrs by MTT assay (reference value: 100%); assay type: functional; conditions: read-out: Activity
[4] = system: MDA-MB-231; assay: Antiproliferative activity against human MDA-MB-231 cells assessed as cell viability at 0.1 uM measured after 72 hrs by MTT assay (reference value: 100%); assay type: functional; conditions: read-out: Activity
[5] = system: A549; assay: Antiproliferative activity against human A549 cells assessed as cell viability at 0.5 uM measured after 72 hrs by MTT assay (reference value: 100%); assay type: functional; conditions: read-out: Activity
[6] = system: MDA-MB-231; assay: Induction of apoptosis in human MDA-MB-231 cells incubated for 48 hrs by Annexin V-FITC/PI staining based flow cytometric analysis; assay type: functional, cell-based; conditions: dose 0.1-0.4 µM
[7] = system: MDA-MB-231; assay: Induction of apoptosis in human MDA-MB-231 cells assessed as late apoptotic cells at 0.2 uM incubated for 48 hrs by Annexin V-FITC/PI staining based flow cytometric analysis (reference value: 1.49%); assay type: functional
[8] = system: MDA-MB-231; assay: Induction of apoptosis in human MDA-MB-231 cells assessed as early apoptotic cells at 0.2 uM incubated for 48 hrs by Annexin V-FITC/PI staining based flow cytometric analysis (reference value: 1.58%); assay type: functional
[9] = system: MDA-MB-231; assay: Induction of apoptosis in human MDA-MB-231 cells assessed as viable cells at 0.2 uM incubated for 48 hrs by Annexin V-FITC/PI staining based flow cytometric analysis (reference value: 95.84%); assay type: functional; conditions: read-out: Activity
[10] = system: MDA-MB-231; assay: Antiproliferative activity against human MDA-MB-231 cells assessed as cell viability at 0.5 uM measured after 24 hrs by MTT assay (reference value: 100%); assay type: functional; conditions: read-out: Activity
[11] = molecular target: Cyclin-dependent kinase 2 (Homo sapiens) (UniProt P24941); assay: Inhibition of human CDK2 at 1 uM by Selectscreen kinase assay
Method in brief: (§1)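 Single-point screen at 1 μM final against a panel of 25 kinases using a commercial profiling service; mean of three independent experiments each run in triplicate.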

[12] = molecular target: Proto-oncogene tyrosine-protein kinase receptor Ret (Homo sapiens) (UniProt P07949); assay: Inhibition of GST-tagged human RET cytoplasmic domain expressed in baculovirus expression system at 1 uM by Selectscreen kinase assay; method in brief: as §1
Chain of Proto-oncogene tyrosine-protein kinase receptor Ret (Homo sapiens) (P07949 whole entry, the tested form may be a part): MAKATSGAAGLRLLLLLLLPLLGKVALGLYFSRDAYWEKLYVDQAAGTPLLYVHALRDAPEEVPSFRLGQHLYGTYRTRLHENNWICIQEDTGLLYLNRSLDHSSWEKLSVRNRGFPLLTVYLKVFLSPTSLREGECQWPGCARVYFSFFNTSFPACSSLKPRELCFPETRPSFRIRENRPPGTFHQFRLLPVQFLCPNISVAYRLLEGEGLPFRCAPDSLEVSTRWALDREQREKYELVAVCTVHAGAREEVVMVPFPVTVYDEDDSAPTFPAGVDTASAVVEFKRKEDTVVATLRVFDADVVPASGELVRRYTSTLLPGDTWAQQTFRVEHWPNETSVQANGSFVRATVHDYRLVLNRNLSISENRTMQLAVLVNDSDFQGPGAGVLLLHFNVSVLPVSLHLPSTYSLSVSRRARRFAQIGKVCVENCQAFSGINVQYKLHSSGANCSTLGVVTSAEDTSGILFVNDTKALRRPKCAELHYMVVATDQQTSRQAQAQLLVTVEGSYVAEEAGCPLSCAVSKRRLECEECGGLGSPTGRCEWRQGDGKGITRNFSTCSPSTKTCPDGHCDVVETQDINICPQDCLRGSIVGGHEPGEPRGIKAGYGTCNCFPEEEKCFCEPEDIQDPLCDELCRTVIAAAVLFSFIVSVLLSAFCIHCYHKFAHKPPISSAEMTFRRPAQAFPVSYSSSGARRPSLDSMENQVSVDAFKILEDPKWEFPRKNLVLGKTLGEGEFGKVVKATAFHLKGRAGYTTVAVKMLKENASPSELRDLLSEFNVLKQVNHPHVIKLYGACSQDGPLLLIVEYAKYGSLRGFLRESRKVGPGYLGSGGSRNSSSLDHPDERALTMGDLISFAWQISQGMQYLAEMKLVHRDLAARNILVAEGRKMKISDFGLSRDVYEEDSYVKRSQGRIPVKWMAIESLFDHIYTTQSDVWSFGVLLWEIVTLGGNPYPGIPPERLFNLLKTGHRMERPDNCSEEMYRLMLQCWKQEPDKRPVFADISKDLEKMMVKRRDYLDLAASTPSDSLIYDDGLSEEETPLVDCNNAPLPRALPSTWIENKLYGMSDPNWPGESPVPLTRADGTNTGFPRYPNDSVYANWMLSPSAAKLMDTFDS

[13] = molecular target: T1, Focal adhesion kinase 1 (Homo sapiens, UniProt Q05397); assay: Inhibition of N-terminal GST-fused human truncated FAK (376 to 1052 residues) expressed in baculovirus expression system using tyrosine kinase peptide as substrate measured after 50 mins in presence of ATP by homogenous time resolved flourescence assay
Target sequence in this assay (Q05397 whole entry, the tested form may be a part): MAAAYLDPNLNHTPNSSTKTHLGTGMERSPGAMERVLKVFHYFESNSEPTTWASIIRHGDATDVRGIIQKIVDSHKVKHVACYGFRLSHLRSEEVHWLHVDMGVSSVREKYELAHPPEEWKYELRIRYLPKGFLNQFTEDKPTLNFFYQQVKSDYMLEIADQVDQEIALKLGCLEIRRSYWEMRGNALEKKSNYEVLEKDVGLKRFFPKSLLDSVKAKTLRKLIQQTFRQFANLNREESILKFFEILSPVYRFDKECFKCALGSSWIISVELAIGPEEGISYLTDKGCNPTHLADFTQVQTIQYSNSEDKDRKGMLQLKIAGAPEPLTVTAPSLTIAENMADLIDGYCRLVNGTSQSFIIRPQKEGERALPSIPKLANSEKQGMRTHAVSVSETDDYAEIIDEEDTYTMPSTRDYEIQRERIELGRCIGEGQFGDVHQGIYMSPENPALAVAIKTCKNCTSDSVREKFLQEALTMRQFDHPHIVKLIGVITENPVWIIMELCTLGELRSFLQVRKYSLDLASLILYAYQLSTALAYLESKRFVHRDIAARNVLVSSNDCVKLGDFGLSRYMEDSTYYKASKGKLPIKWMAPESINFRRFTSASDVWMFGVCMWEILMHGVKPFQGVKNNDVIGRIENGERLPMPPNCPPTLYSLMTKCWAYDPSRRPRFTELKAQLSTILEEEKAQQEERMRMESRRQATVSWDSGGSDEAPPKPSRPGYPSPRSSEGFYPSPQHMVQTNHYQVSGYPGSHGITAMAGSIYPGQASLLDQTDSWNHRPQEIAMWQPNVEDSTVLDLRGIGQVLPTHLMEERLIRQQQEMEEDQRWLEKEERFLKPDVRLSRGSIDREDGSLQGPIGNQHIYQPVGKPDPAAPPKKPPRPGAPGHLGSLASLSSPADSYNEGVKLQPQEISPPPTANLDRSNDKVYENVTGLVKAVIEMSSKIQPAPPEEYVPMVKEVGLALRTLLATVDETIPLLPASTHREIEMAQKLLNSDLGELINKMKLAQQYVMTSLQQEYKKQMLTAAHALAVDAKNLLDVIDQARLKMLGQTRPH

[14] = system: MDA-MB-231; assay: Inhibition of cell migration in human MDA-MB-231 cells measured after 48 hrs by wound healing assay; assay type: functional, cell-based; conditions: dose 0.15-0.6 µM
Method in brief: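 MDA-MB-231 cells (2×10^6/well) were grown to confluence and the monolayer was scratched with a pipette tip. Cells were washed with PBS, kept in serum-free medium and treated with DMSO or compound at 0.15, 0.3 or 0.6 μM for 48 h. Wound closure was photographed by inverted microscope at 24 and 48 h.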

[15] = molecular target: T1, Focal adhesion kinase 1; assay: Inhibition of GST-tagged full length human FAK expressed in baculovirus expression system at 1 uM by Selectscreen kinase assay; method in brief: as §1
Target sequence in this assay (Q05397 2-1052 limits assumed): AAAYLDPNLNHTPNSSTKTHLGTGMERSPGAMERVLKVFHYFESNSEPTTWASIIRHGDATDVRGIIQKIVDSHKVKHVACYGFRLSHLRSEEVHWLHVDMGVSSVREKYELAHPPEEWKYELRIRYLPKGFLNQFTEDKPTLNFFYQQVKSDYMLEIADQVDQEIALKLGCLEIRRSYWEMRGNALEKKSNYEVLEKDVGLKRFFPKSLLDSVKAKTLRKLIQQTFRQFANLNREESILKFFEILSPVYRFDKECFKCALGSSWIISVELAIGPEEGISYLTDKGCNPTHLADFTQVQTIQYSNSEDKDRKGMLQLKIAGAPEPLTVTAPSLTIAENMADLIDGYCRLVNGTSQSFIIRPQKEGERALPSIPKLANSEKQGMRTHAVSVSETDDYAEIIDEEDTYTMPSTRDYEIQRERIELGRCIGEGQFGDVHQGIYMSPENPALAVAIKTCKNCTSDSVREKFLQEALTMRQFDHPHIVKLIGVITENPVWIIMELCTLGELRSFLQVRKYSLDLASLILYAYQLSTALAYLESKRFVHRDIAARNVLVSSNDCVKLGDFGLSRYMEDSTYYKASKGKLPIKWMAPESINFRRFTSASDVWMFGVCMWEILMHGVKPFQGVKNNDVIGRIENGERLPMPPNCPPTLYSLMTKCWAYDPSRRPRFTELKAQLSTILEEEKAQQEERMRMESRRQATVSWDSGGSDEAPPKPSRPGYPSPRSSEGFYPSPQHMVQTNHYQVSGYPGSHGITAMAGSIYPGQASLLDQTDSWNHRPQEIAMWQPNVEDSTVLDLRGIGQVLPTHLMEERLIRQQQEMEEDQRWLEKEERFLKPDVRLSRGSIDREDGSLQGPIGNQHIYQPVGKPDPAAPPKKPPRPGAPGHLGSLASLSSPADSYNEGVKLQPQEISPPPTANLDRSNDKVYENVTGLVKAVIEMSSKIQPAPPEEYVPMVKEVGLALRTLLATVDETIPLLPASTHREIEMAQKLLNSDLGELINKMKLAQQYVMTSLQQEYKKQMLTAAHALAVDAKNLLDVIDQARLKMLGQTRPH

[16] = system: MDA-MB-231; assay: Induction of cell cycle arrest in human MDA-MB-231 cells assessed as accumulation of cells at S phase at 0.4 uM measured after 48 hrs by PI staining based flow cytometry method (reference value: 39.17%); assay type: functional
[17] = system: A549; assay: Antiproliferative activity against human A549 cells assessed as inhibition of cell growth measured after 72 hrs by MTT assay; assay type: functional, cell-based; conditions: A549, 72 h
Method in brief: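 Cells were seeded at 4000–5000/well and held 24 h at 37 °C in 5% CO2. Compounds were added at the indicated final concentrations and incubated 72 h. MTT was added (5 mg/mL in PBS, stated as final) for 4 h at 37 °C. Formazan was dissolved in DMSO and absorbance read at 490 nm. The 50% growth-inhibitory concentration is the mean of three independent experiments ± SE.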

[18] = molecular target: Serine/threonine-protein kinase pim-1 (Homo sapiens) (UniProt P11309); assay: Inhibition of His-tagged full length recombinant human PIM1 expressed in baculovirus expression system at 1 uM by Selectscreen kinase assay; method in brief: as §1
Chain of Serine/threonine-protein kinase pim-1 (Homo sapiens) (P11309 whole entry, looked up): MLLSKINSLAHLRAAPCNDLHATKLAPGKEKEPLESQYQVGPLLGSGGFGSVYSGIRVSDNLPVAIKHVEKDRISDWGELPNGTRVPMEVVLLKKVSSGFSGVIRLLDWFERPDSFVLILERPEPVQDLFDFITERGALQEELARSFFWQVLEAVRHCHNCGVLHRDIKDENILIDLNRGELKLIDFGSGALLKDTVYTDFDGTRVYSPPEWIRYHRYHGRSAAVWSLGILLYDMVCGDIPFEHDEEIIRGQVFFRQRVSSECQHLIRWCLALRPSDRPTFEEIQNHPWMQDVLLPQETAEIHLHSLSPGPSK

[19] = system: MDA-MB-231; assay: Antiproliferative activity against human MDA-MB-231 cells assessed as reduction in cell viability at 0.1 to 2.5 uM by MTT assay; assay type: functional, cell-based; conditions: dose 0.1-2.5 µM, time 24-72 hrs, TDE = time-dependent effect
[20] = molecular target: Calcium/calmodulin-dependent protein kinase kinase 2 (Homo sapiens) (UniProt Q96RR4); assay: Inhibition of GST-tagged full length human CAMKK2 expressed in baculovirus expression system at 1 uM by Selectscreen kinase assay
Method in brief: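 Commercial SelectScreen profiling panel of 25 kinases, test compound at 1 μM. Values are the mean of three independent experiments, each run in triplicate.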

[21] = molecular target: ALK tyrosine kinase receptor (Homo sapiens) (UniProt Q9UM73); assay: Inhibition of GST-tagged human ALK expressed in baculovirus expression system at 1 uM by Selectscreen kinase assay; method in brief: as §1
[22] = system: A549; assay: Antiproliferative activity against human A549 cells assessed as cell viability at 0.5 uM measured after 48 hrs by MTT assay (reference value: 100%); assay type: functional; conditions: read-out: Activity
[23] = system: MDA-MB-231; assay: Antiproliferative activity against human MDA-MB-231 cells assessed as cell viability at 0.1 uM measured after 48 hrs by MTT assay (reference value: 100%); assay type: functional; conditions: read-out: Activity
[24] = molecular target: Homeodomain-interacting protein kinase 3 (Homo sapiens) (UniProt Q9H422); assay: Inhibition of His-tagged human HIPK3 catalytic domain expressed in baculovirus expression system at 1 uM by Selectscreen kinase assay; method in brief: as §1
Chain of Homeodomain-interacting protein kinase 3 (Homo sapiens) (Q9H422 whole entry, looked up, the tested form may be a part): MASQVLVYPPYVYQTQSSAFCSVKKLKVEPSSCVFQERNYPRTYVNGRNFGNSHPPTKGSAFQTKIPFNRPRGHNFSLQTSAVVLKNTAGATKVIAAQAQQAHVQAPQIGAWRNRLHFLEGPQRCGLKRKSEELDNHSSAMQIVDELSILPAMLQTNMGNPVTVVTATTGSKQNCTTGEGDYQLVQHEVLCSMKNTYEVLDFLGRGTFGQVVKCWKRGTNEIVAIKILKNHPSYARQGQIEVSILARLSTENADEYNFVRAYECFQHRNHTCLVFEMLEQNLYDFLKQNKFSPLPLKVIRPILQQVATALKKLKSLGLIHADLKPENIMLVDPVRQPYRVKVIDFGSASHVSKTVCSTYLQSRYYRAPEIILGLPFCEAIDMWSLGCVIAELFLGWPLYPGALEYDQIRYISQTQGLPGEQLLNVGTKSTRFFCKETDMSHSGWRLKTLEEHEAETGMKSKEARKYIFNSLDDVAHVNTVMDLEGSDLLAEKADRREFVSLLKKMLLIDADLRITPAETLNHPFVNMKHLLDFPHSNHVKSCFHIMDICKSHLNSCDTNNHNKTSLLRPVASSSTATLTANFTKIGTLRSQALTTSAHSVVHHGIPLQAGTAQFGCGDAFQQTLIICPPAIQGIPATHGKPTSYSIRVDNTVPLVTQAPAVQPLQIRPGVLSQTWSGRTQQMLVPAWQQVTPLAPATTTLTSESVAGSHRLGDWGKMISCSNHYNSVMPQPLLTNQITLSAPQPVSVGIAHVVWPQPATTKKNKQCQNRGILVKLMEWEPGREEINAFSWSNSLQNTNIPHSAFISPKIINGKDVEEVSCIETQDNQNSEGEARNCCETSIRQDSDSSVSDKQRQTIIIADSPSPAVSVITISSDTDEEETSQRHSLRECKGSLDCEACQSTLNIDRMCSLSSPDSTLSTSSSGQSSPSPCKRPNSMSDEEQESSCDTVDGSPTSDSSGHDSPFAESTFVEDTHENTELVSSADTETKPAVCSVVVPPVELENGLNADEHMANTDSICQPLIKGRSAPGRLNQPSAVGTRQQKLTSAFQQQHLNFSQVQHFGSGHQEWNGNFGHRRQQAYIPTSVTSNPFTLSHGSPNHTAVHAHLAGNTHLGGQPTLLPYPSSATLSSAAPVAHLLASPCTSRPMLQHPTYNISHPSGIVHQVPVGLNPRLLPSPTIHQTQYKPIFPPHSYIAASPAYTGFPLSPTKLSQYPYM

[25] = molecular target: MAP kinase-interacting serine/threonine-protein kinase 1 (Homo sapiens) (UniProt Q9BUB5); assay: Inhibition of GST-tagged full length human MKNK1 expressed in insect expression system at 1 uM by Selectscreen kinase assay; method in brief: as §1
[26] = system: MDA-MB-231; assay: Induction of apoptosis in human MDA-MB-231 cells assessed as viable cells at 0.1 uM incubated for 48 hrs by Annexin V-FITC/PI staining based flow cytometric analysis (reference value: 95.84%); assay type: functional; conditions: read-out: Activity
[27] = system: MDA-MB-231; assay: Antiproliferative activity against human MDA-MB-231 cells assessed as cell viability at 2.5 uM measured after 48 hrs by MTT assay (reference value: 100%); assay type: functional; conditions: read-out: Activity
[28] = system: MDA-MB-231; assay: Induction of cell cycle arrest in human MDA-MB-231 cells assessed as accumulation of cells at S phase at 0.2 uM measured after 48 hrs by PI staining based flow cytometry method (reference value: 39.17%); assay type: functional

With `COc1ccccc1-c1csc2cnc(Nc3ccc(C(=O)NC4CCNCC4)c(F)c3)nc12` the Activity [1] was 26.21%, the half-life at 1 µM [2] was 2.23 h and the viability at 2.5 µM [3] was 52.2%. For the same compound, the viability at 0.1 µM [4] was 69.7%, the viability at 0.5 µM [5] was 32.2% and the Activity [6] was “Dose-dependent effect”. The Activity [7] was 13.55%, the Activity [8] was 9.78% and the viability at 0.2 µM [9] was 75%. For the same compound, the viability at 0.5 µM [10] was 73.7%, the inhibition [11] was 97% and the inhibition [12] was 97%. For the same compound, the IC50 [13] was 28.2 nM, the inhibition [14] was “Dose-dependent effect” and the inhibition [15] was 100%. It also gave an Activity [16] of 40.18%, an IC50 [17] of 270 nM and an inhibition [18] of 3%. For the same compound, the Activity [19] was “Tde”, the inhibition [20] was 77% and the inhibition [21] was 95%. For the same compound, the viability at 0.5 µM [22] was 47.4%, the viability at 0.1 µM [23] was 74.1% and the inhibition [24] was 72%. For the same compound, the inhibition [25] was 13%, the viability at 0.1 µM [26] was 85.5% and the viability at 2.5 µM [27] was 11.9%. It also gave an Activity [28] of 39.11%.
